The structures appear in SMILES notation. Values joined by “and” are separate entries in the source; they are usually repeats but may differ in a detail not shown here. Equal entries are not always repeated.

The target in the test is Methionine--tRNA ligase, mitochondrial (Homo sapiens) (UniProt Q96GW9). The test is described as follows: human mtMetRS tRNA charging inhibition – biochemical, radioactivity, round 1, selectivity assay for T. brucei MetRS inhibitor project, late-stage follow-up (AID 743061).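 Also: 0% = DMSO with full reaction and 100% = DMSO wells lacking tRNA.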 The following applies: recombinant human mtMetRS, [3H]Met tRNA charging, at 1 µM, stronger effect = higher value. The method in brief:
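System: recombinant human mitochondrial methionyl-tRNA synthetase (MetRS); Buffer or medium: pH 8.0 reaction buffer containing 2.5 mM ATP; Controls: high DMSO, low without tRNA; Reagent: [3H]Met 240 nM plus bulk E. coli tRNA; Schedule: 15 min preincubation, 1 h reaction, room temperature; Measured by: scintillation counts of TCA-precipitated charged tRNA on filters.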
On to `O=C(NNC(=O)c1cc(-c2ccc(Cl)c(Cl)c2)nc2ccccc12)Nc1ccccc1`, for which the inhibition (usually the change of the read-out against control, counted positive when it falls) is -17.1%.
In the case of `O=C(NCc1nc2ccccc2[nH]1)C1=C[C@H](C2CC2)C[C@H](OCc2ccc(CO)cc2)O1` it was 7.99%.
With `O=C(C[C@H]1C(=O)N(Cc2ccccc2)C[C@@H]1c1ccc(Br)cc1)Nc1ccc(Br)cc1` the figure was -13%; with `O=C(CN1CCSC1=NCc1ccccc1)c1ccc(Cl)c(Cl)c1`, -25.1%; with `O=C(CSc1nnc2c(n1)[nH]c1ccc(Br)cc12)NCc1ccccc1`, -0.52%.
`O=C(NCc1nc2ccccc2[nH]1)C1=C[C@@H](C2CC2)C[C@@H](OCc2ccc(CO)cc2)O1`: the inhibition is -11.4%.
In the case of `O=C(Nc1ccc(F)c(Cl)c1)C1CC(=O)n2c(nc3ccccc32)N1` (stereo not given) it was -11.1% and -0.44%.
In the case of `COc1ccccc1NS(=O)(=O)c1cccc(NC(=O)Nc2ccccc2)c1` it was -9.69%.
In the case of `CC(C)c1nc2ccc(C(=O)N(C)CCc3nc4ccc(F)cc4[nH]3)cc2o1` it was -1.54%.
On to `O=C(NCc1nc2ccccc2[nH]1)C1=C[C@H](c2ccc(Br)cc2)C[C@H](OCCCCO)O1`, for which the inhibition was -6.37%.
In the case of `Cc1cc2cc(C(=O)N3CCCC(c4nc5ccccc5[nH]4)C3)ccc2o1` (stereo not given) it was -13.2%.
With `CCOC(=O)N1CCC(Nc2c(Nc3ccc(F)cc3)c(=O)c2=O)CC1` the figure was -8.53%.
With `CCN(CC)C(=O)C(=O)c1cn(CC(=O)Nc2cccc(C(F)(F)F)c2)c2ccccc12` the figure was -0.41%; with `CC(CC(=O)Nc1cccc(Br)c1)=NNC(=O)c1ccc(O)cc1O`, -24.6%.
For the molecule `O=C(Cn1cc(C(=O)C2CC2)c2ccccc21)Nc1cccc(C(F)(F)F)c1`, the inhibition was found to be 0.73%.
With `C[C@H](O)[C@@H]1C(=O)N2CCc3c([nH]c4ccccc34)[C@@H]2C[C@@H]1N(C)Cc1ccc2c(c1)OCO2` the figure was -17.7%.
For `CC(C)OCCCN1CC(=O)N2C(c3cccc([N+](=O)[O-])c3)c3[nH]c4ccccc4c3C[C@H]2C1=O` (stereo not given in full), the inhibition was -24.2%.
As for `Clc1ccc(-c2nnc(SCc3nc4ccccc4[nH]3)o2)c(Cl)c1`, the inhibition was -3.17%.
In the case of `O=C(NCc1nc2ccccc2[nH]1)C1=C[C@@H](c2ccccc2)C[C@@H](OCc2ccc(CO)cc2)O1` it was -16.8%.
In the case of `CCc1ccc2c(c1)c1nnc(SCC(=O)Nc3ccc4c(c3)OCO4)nc1n2C`, the inhibition is -9.7%.
In the case of `CN(Cc1cc(Cl)cc(Cl)c1)[C@H]1C[C@H]2c3[nH]c4ccccc4c3CCN2C(=O)[C@H]1CO` it was 14%.
With `O=C(NCCc1nc2ccccc2[nH]1)c1ccc(Cl)c([N+](=O)[O-])c1`, the inhibition was 2.97%.
With `O=C(NCc1nc2ccccc2[nH]1)C1=C[C@H](c2ccc3c(c2)OCO3)C[C@H](OCCCCO)O1` the figure was -10.7%; with `CCc1ccc2[nH]c3nc(SCC(=O)NCc4cccc(OC)c4)nnc3c2c1`, -1.1%.
In the case of `CCN(C(=O)Cn1cc(C(=O)C(=O)N2CCOCC2)c2ccccc21)c1ccccc1` it was -12.3%.
In the case of `Cc1cccc(C(=O)NCCc2nc3ccccc3n2CCOc2ccccc2)c1` it was 1.28%; in that of `O=C(NCCc1nc2ccccc2[nH]1)c1ccc(Cl)c(Cl)c1`, 2.38%.
Turning to `CCC(=O)c1cn(CC(=O)Nc2cccc(C(F)(F)F)c2)c2ccccc12`, the inhibition was -18.3%.
Consider `Cc1ccc2[nH]c3nc(SCC(=O)Nc4ccc(C(F)(F)F)cc4)nnc3c2c1`, for which the inhibition is -10%.
With `CCN(CCc1nc2ccc(C)cc2[nH]1)C(=O)c1ccc2ncccc2c1` the figure was -5.17%; with `CN(CC(=O)Nc1ccc(Cl)cc1)C(=O)c1ccc(-n2cncn2)c([N+](=O)[O-])c1`, -36.7%.
In the case of `CCO[C@H]1OC(C(=O)NCc2nc3ccccc3[nH]2)=C[C@@H](c2ccc(Br)cc2)[C@@H]1CCCO` it was -15%; in that of `CNC(=S)N(CCc1ccccc1)C1CC(=O)N(c2ccc(Br)cc2)C1=O` (stereo not given), 39%.
With `Brc1cnc2nc(SCc3nc4ccccc4[nH]3)[nH]c2c1` the figure was -21.5%.
Consider `O=C(NCc1nc2ccccc2[nH]1)C1=C[C@H](c2ccccc2)C[C@H](OCc2ccc(CO)cc2)O1`, for which the inhibition was -8.08%.

Source of the values: PubChem BioAssay AID743061 (The Scripps Research Institute Molecular Screening Center, 2013).
